Drawing on ChEMBL document CHEMBL1122694, “Steroidogenesis inhibitors. 1. Adrenal inhibitory and interceptive activity of trilostane and related compounds” (1984), this text covers MED10, minimal effective dose and MED90 for 16 compounds.

Test [1] has as its system Rattus norvegicus. Briefly: Minimum effective dose for 100% interruption of pregnancy in rat when compound was administered perorally; IN-Inactive. It counts as functional, organism-based. The method, boiled down:
(§1)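 Pregnant rats given a single oral dose on day 10 of pregnancy, seven rats per group. MED, in mg/kg po, is the minimum dose giving 100% interruption of pregnancy.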

Test [2] deals with Monkey. Briefly: Effect of compound on plasma level of cortisol in ACTH treated rhesus monkey when administered orally. It counts as functional. To be noted: Cercopithecidae, in Macaca mulatta, po, read-out: MED.
Test [3] deals with Rattus norvegicus. Briefly: Effect of compound on plasma level of corticosterone in ACTH treated pseudopregnant rats when administered orally. It counts as functional. To be noted: po, read-out: MED. The procedure, abridged:
(§2)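 Pseudopregnant rats stimulated with ACTH; single oral dose, groups of seven rats. Plasma progesterone and corticosterone measured; MED in mg/kg po is the single dose giving a significant (p < 0.01) fall versus stimulated control levels.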

The subject of test [4] is Monkey. Briefly: Effective dose for interruption of pregnancy in greater than 90% of the monkeys. It is filed as functional, Cercopithecidae. The method, boiled down:
(§3)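 Pregnant monkeys dosed once daily on days 50–54 of pregnancy; group size two to six or more monkeys. Effective dose, in mg per monkey per day, is the dose interrupting pregnancy in more than 90% of monkeys.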

The subject of test [5] is Rattus norvegicus. Briefly: Minimum effective dose for 100% interruption of pregnancy in rat when compound was administered perorally. It counts as functional. The method, boiled down:
as §1

Test [6] deals with Rattus norvegicus. Briefly: Effect of compound on plasma level of progesterone in ACTH treated pseudopregnant rats when administered orally. It counts as functional. To be noted: po, read-out: MED. The method, boiled down: as §2
Test [7] concerns Monkey. Briefly: Effective dose for interruption of pregnancy in greater than 90% of the monkeys; IN-Inactive. It is filed as functional, organism-based. As to conditions: Cercopithecidae. The procedure, abridged:
as §3

Calls of active or inactive are those of the source. The calls are words filed in the database; no cut-off is given here. Bounds are passed on as bounds.

Regarding `CC12CC[C@H]3[C@@H](CCC4CC(=O)[C@H](C#N)CC43C)[C@@H]1CCC2O` (stereo partly specified), the MED10 result in the test with Rattus norvegicus [1] is “inactive”.
As to `CC12CC[C@H]3[C@@H](CC[C@]45OC4C(=O)[C@@H](C#N)CC35C)[C@@H]1CCC2O` (stereo partly specified), in the test with Rattus norvegicus [1], the MED10 entry is “inactive”.
Turning to `CC12CC[C@H]3[C@@H](CC[C@@]45OC4(C)C(=O)[C@H](C#N)CC35C)[C@@H]1CCC2O` (stereo partly specified), the minimal effective dose came to 250 mg/kg in the test on Monkey [2], 50 mg/kg in the test with Rattus norvegicus [3] and 5 mg/kg in the test on Rattus norvegicus [6]. The MED90 in the test on Monkey [4] is on record as more than 500 mg monkey-1 day-1. In addition, in the test with Rattus norvegicus [5], the MED10 was 125 mg/kg.
Consider `CC12O[C@]13CCC1C(CCC4(C)C1CC[C@]4(C)O)C3(C)Cc1cnoc12` (stereo partly specified), for which the MED90 result with Monkey [7] was “inactive”. This compound also registered an MED10 in the test on Rattus norvegicus [5] of 192 mg/kg.
As to `CC12CCC3C(CC[C@@]45OC4c4oncc4CC35C)C1CCC2O` (stereo partly specified), the MED10 in the test with Rattus norvegicus [5] was more than 500 mg/kg.
Turning to `CC12O[C@]13CC[C@@H]1[C@H](CCC4(C)[C@H]1CC[C@]4(C)O)C3(C)C[C@@H](C#N)C2=O` (stereo partly specified), the results for the minimal effective dose in the test with Monkey [2], in the test on Rattus norvegicus [3] and in the test on Rattus norvegicus [6] were 250 mg/kg, 20 mg/kg and 20 mg/kg, respectively. In the test on Monkey [4], this compound gave an MED90 of 250 mg monkey-1 day-1. The MED10 in the test with Rattus norvegicus [5] came to 50 mg/kg.
`CC12CC[C@H]3[C@@H](CC[C@@]45OC4C(=O)CCC35C)[C@@H]1CCC2O` (stereo partly specified): the MED10 entry in the test on Rattus norvegicus [1] is “inactive”.
`CC12CC[C@H]3[C@@H](CC[C@@]45OC4C(=O)[C@H](C#N)CC35C)[C@@H]1CC[C@]2(C)O` (stereo partly specified): the minimal effective dose in the test on Monkey [2] was determined as 10 mg/kg; in the test with Rattus norvegicus [3], 50 mg/kg; in the test on Rattus norvegicus [6], 500 mg/kg. For the same compound, the MED90 with Monkey [4] was 250 mg monkey-1 day-1. Also, the MED10 with Rattus norvegicus [5] worked out at 500 mg/kg.
Consider `CC12CCC3C(CC[C@@]45OC4c4oncc4CC35C)C1CC[C@]2(C)O` (stereo partly specified), for which, in the test with Rattus norvegicus [5], the MED10 is more than 500 mg/kg.
In the case of `CC1(C)C2=CCC3C(CCC4(C)C3CC[C@]4(C)O)C2(C)Cc2cnoc21` (stereo partly specified), in the test with Monkey [4], the MED90 was more than 1000 mg monkey-1 day-1. Besides, the MED10 in the test on Rattus norvegicus [5] amounted to 25 mg/kg.
Regarding `CC1CC2C3CCC(O)C3(C)CCC2C2(C)Cc3cnoc3C3O[C@]132` (stereo partly specified), in the test with Rattus norvegicus [5], the MED10 is more than 500 mg/kg.
In turn, `CC12C[C@@H](C#N)C(=O)C=C1CCC1C2CCC2(C)C(O)CCC12` (stereo partly specified) registered an MED10 in the test with Rattus norvegicus [5] of 1000 mg/kg.
In the test on Rattus norvegicus [5], `CC12CCC3C(CC[C@@]45OC4(C)c4oncc4CC35C)C1CCC2O` (stereo partly specified) gave an MED10 of more than 500 mg/kg.
Take `CC12CC[C@H]3[C@@H](CC[C@@]45OC4C(=O)[C@H](C#N)CC35C)[C@@H]1CCC2O` (stereo partly specified): the minimal effective dose was found to be 10 mg/kg with Monkey [2], 50 mg/kg in the test on Rattus norvegicus [3] and 500 mg/kg in the test on Rattus norvegicus [6]. Further, the MED90 in the test on Monkey [4] was 1000 mg monkey-1 day-1. In the test with Rattus norvegicus [5], this compound showed an MED10 of 500 mg/kg.
As to `CC1(C)C(=O)[C@H](C#N)CC2(C)C1=CCC1C2CCC2(C)C1CC[C@]2(C)O` (stereo partly specified), the MED90 result in the test with Monkey [7] is “inactive”. This compound also displayed an MED10 with Rattus norvegicus [5] of 6 mg/kg.
`CC1C[C@H]2[C@@H]3CCC(O)C3(C)CC[C@@H]2C2(C)C[C@@H](C#N)C(=O)C3O[C@]132` (stereo partly specified) registered an MED90 in the test with Monkey [4] of 500 mg monkey-1 day-1. The same compound displayed an MED10 in the test with Rattus norvegicus [5] of 12 mg/kg.
